Assay results taken from ChEMBL document CHEMBL3272283, “Contraceptive agents from cycloaddition reactions of diarylcyclopropenones and diarylthiirene 1, 1-dioxides” (J Med Chem, 1976).
Active and inactive are the calls of the source. The rule behind the calls is not given here.

Tests used:
[1] = tested on: Rattus norvegicus; experiment: Antifertility activity in 1 to 9 days pregnancy Charles River CD rat assessed as reduction in number of viable fetuses at 25 mg/kg, po; format: functional
How it was run: (§1)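 Adult females (rats: Charles River CD; hamsters: Lakeview LAK/LVG-SVR) kept under reversed light (dark 6 a.m.-6 p.m.). Caged with proven-fertile males at 9:00 a.m.; plug or vaginal sperm at 3:00 p.m. marked day 0. Oral dosing generally days 1-9, groups of five; killed day 11. Living fetuses, resorptions and implantation sites counted against controls. Score by % fewer viable fetuses: A <24%, +1 25-49%, +2 50-74%, +3 75-99%, +4 none living.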

[2] = tested on: Rattus norvegicus; experiment: Antifertility activity in 1 to 9 days pregnancy Charles River CD rat assessed as abortion of implanted embryos at 25 mg/kg, po qd for 9 days; format: functional, organism-based; set-up: dose 25 mg/kg; how it was run: as §1
[3] = tested on: Hamster; experiment: Antifertility activity in 1 to 9 days pregnancy hamster assessed as reduction in number of viable fetuses at 50 mg/kg, po; format: functional, Cricetinae; how it was run: as §1
[4] = tested on: Rattus norvegicus; experiment: Antifertility activity in 1 to 9 days pregnancy Charles River CD rat assessed as reduction in number of viable fetuses at 5 mg/kg, po; format: functional; how it was run: as §1
[5] = tested on: Rattus norvegicus; experiment: Antifertility activity in 1 to 9 days pregnancy Charles River CD rat assessed as reduction in number of viable fetuses at 50 mg/kg, po; format: functional; how it was run: as §1
[6] = tested on: Hamster; experiment: Antifertility activity in 1 to 9 days pregnancy hamster assessed as reduction in number of viable fetuses at 10 mg/kg, po; format: functional, Cricetinae; how it was run: as §1
[7] = species on record: Canis familiaris; experiment: Effect on mating behavior in spayed dog; settings: Canis lupus familiaris
[8] = species on record: Rattus norvegicus; experiment: Estrogenic activity in immature rat assessed as induction of vaginal opening; format: functional, organism-based
[9] = species on record: Rattus norvegicus; experiment: Estrogenic activity in rat assessed as increase of uterine weight; format: functional, organism-based
[10] = species on record: Rattus norvegicus; experiment: Estrogenic activity in adult ovariectomized rat assessed as induction of vaginal opening and cornification; format: functional, organism-based
[11] = tested on: Hamster; experiment: Uterotrophic activity in hamster; format: functional, organism-based; settings: Cricetinae; Uterus
[12] = species on record: Oryctolagus cuniculus; experiment: Estrogenic activity in immature rabbit uterus assessed as Clauberg progestational response; format: functional, tissue-based
[13] = tested on: Rhesus monkey; experiment: Toxicity in rhesus monkey up to 800 mg/kg, po; format: organism-based, Macaca mulatta; set-up: dose 800 mg/kg, route oral; settings: in vivo
[14] = species on record: Rattus norvegicus; experiment: Antiestrogenic activity in rat; format: functional, organism-based
[15] = species on record: Rattus norvegicus; experiment: Estrogenic activity in immature rat; format: functional, organism-based
[16] = species on record: Rattus norvegicus; experiment: Estrogenic activity in adult ovariectomized rat; format: functional, organism-based
[17] = tested on: Rattus norvegicus; experiment: Antideciduomal activity in pseudopregnant rat administered once in weekly; format: functional, organism-based
[18] = species on record: Rattus norvegicus; experiment: Estrogenic activity in adult ovariectomized rat assessed as induction of uterine growth; format: functional, organism-based

**Q.** Which Activity [1] does the source give for `COc1ccc(C2=C(c3ccc(OC)cc3)[C@H]3C4CCC(C4)[C@@]3(N3CCCC3)C2=O)cc1` (relative stereo) here?
**A.** 0%

**Q.** Which results are given for `O=C1C(c2ccccc2)=C(c2ccccc2)[C@H]2C3CCC(C3)[C@@]12N1CCCC1` (relative stereo)?
**A.** Activity [2]: Active; Activity [1]: 100%; Activity [3]: 0%

**Q.** For `O=C(/C(=C(\C=C1CCCCC1)c1ccccc1)c1ccccc1)N1CCCC1`, which Activity [1] is on record?
**A.** 0%

**Q.** For `O=S1(=O)C(c2ccccc2)=C(c2ccccc2)C2C3CCC(C3)[C@]21N1CCCC1` (some centres not stated), which Activity [1] is on record?
**A.** 75%

**Q.** With `O=C1C(c2ccccc2)=C(c2ccccc2)C2CCc3ccccc3[C@@]12N1CCCC1` (some centres not stated) as the compound, how does the Activity [1] read?
**A.** 50%

**Q.** With `O=C(/C(=C(\C=C1/CC=CCC1)c1ccccc1)c1ccccc1)N1CCCC1` as the compound, how does the Activity [1] read?
**A.** 0%

**Q.** How did the Activity [1] turn out when `O=S1(=O)C(c2ccccc2)=C1c1ccccc1` was run?
**A.** inactive

**Q.** For `O=C(/C(=C(\C1=Cc2ccccc2CC1)c1ccccc1)c1ccccc1)N1CCCC1`, which Activity [4] is on record?
**A.** inactive

**Q.** What about the Activity [5] of the same compound?
**A.** 100%

**Q.** How did the Activity [4] turn out when `CC(C)=C/C(=C(\C(=O)N1CCCC1)c1ccccc1)c1ccccc1` was run?
**A.** inactive

**Q.** And the Activity [1]?
**A.** 100%

**Q.** How did the Activity [1] turn out when `O=C(/C(=C(\C1=CC2CCC(C1)C2)c1ccccc1)c1ccccc1)N1CCCCC1` (configuration not stated) was run?
**A.** 0%

**Q.** For `O=C1C(c2ccccc2)=C(c2ccccc2)[C@H]2C3CCC(C3)[C@@]12N1CCCCCC1` (relative stereo), which Activity [2] is on record?
**A.** Active

**Q.** And the Activity [1]?
**A.** 100%

**Q.** And the Activity [3]?
**A.** 0%

**Q.** How did the Activity [1] turn out when `CN(C)[C@]12C(=O)C(c3ccccc3)=C(c3ccccc3)[C@H]1C1CCC2C1` (relative stereo) was run?
**A.** 0%

**Q.** With `O=C(/C(=C(\C1=Cc2ccccc2CC1)c1ccccc1)c1ccccc1)N1CCCCC1` as the compound, how does the Activity [1] read?
**A.** 100%

**Q.** Which Activity [1] does the source give for `O=C1C(c2ccccc2)C(c2ccccc2)C2C3CCC(C3)[C@@]12N1CCCC1` (some centres not stated) here?
**A.** 25%

**Q.** How did the Activity [1] turn out when `COc1ccc(-c2c(-c3ccc(OC)cc3)c2=O)cc1` was run?
**A.** inactive

**Q.** `O=C1C(c2ccccc2)=C(c2ccccc2)[C@H]2C3CCC(C3)[C@@]12N1CCCCC1` (relative stereo) was tested. Which Activity [6] did it give?
**A.** 25%

**Q.** What about the Activity [7] of the same compound?
**A.** inactive

**Q.** And the Activity [8]?
**A.** Active

**Q.** What about the Activity [2] of the same compound?
**A.** Active

**Q.** What about the Activity [9] of the same compound?
**A.** Active

**Q.** What about the Activity [10] of the same compound?
**A.** Active

**Q.** And the Activity [11]?
**A.** Active

**Q.** And the Activity [1]?
**A.** 100%

**Q.** And the Activity [12]?
**A.** inactive

**Q.** And the Activity [13]?
**A.** Non-toxic

**Q.** And the Activity [14]?
**A.** inactive

**Q.** And the Activity [15]?
**A.** Active

**Q.** And the Activity [16]?
**A.** Active

**Q.** What about the Activity [17] of the same compound?
**A.** Active

**Q.** And the Activity [18]?
**A.** Active

**Q.** What about the Activity [3] of the same compound?
**A.** 100%

**Q.** Which Activity [1] does the source give for `O=S1(=O)C(c2ccccc2)=C(c2ccccc2)C2C3CCC(C3)[C@]21N1CCCCC1` (some centres not stated) here?
**A.** 100%

**Q.** With `C[C@@]12C(c3ccccc3)=C(c3ccccc3)C(=O)[C@]1(N1CCCC1)C1CCC2C1` (relative stereo) as the compound, how does the Activity [4] read?
**A.** 0%

**Q.** How did the Activity [1] turn out when `O=C1C(c2ccccc2)=C(c2ccccc2)C2C3CC(C4C=CCC43)[C@@]12N1CCCC1` (some centres not stated) was run?
**A.** 0%

**Q.** How did the Activity [1] turn out when `O=C1C(c2ccc(Cl)cc2)=C(c2ccc(Cl)cc2)[C@H]2C3CCC(C3)[C@@]12N1CCCCC1` (relative stereo) was run?
**A.** 0%

**Q.** For `O=C(/C(=C(\C1=CC2CCC1CC2)c1ccccc1)c1ccccc1)N1CCCCC1`, which Activity [1] is on record?
**A.** 0%

**Q.** `O=C1C(c2cccs2)=C(c2cccs2)C2C3CCC(C3)[C@@]12N1CCCCC1` (some centres not stated) was tested. Which Activity [1] did it give?
**A.** 0%

**Q.** For `O=c1c(-c2ccc(Cl)cc2)c1-c1ccc(Cl)cc1`, which Activity [1] is on record?
**A.** inactive

**Q.** `O=C1C(c2ccccc2)=C(c2ccccc2)[C@H]2C3CCC(C3)[C@@]12N1CCOCC1` (relative stereo) was tested. Which Activity [1] did it give?
**A.** 0%

**Q.** Which Activity [1] does the source give for `CC1=C(/C(=C(\C(=O)N2CCCC2)c2ccccc2)c2ccccc2)C2CCC1C2` (configuration not stated) here?
**A.** 0%

**Q.** Which Activity [2] does the source give for `O=C1C(c2ccccc2)=C(c2ccccc2)C2C3CCC(C3)C[C@@]12N1CCCCC1` (some centres not stated) here?
**A.** Active

**Q.** And the Activity [1]?
**A.** 100%

**Q.** With `O=C1C(c2ccc(Cl)cc2)=C(c2ccc(Cl)cc2)[C@H]2C3CCC(C3)[C@@]12N1CCCC1` (relative stereo) as the compound, how does the Activity [1] read?
**A.** 0%

**Q.** How did the Activity [1] turn out when `O=S1(=O)C(c2ccc(Cl)cc2)=C1c1ccc(Cl)cc1` was run?
**A.** inactive

**Q.** How did the Activity [2] turn out when `O=C1C(c2ccccc2)=C(c2ccccc2)C2C3CCC(CC3)[C@@]12N1CCCCC1` (some centres not stated) was run?
**A.** Active

**Q.** What about the Activity [1] of the same compound?
**A.** 100%

**Q.** For `O=c1c(-c2ccccc2)c1-c1ccccc1`, which Activity [1] is on record?
**A.** inactive

**Q.** Which Activity [1] does the source give for `O=S1(=O)C(c2ccc(Cl)cc2)=C(c2ccc(Cl)cc2)C2C3CCC(C3)[C@]21N1CCCC1` (some centres not stated) here?
**A.** 0%

**Q.** Which Activity [1] does the source give for `O=C(/C(=C(\C1=CCCCc2ccccc21)c1ccccc1)c1ccccc1)N1CCCC1` here?
**A.** 0%

**Q.** Which results are given for `O=C1C(c2ccccc2)=C(c2ccccc2)C2C3CC(C[C@]12N1CCCC1)c1ccccc13` (some centres not stated)?
**A.** Activity [2]: Active; Activity [1]: 100%; Activity [3]: 25%

**Q.** For `O=C1C(c2ccccc2)=C(c2ccccc2)C2CC3CCC(C3)[C@@]12N1CCCC1` (some centres not stated), which Activity [1] is on record?
**A.** 0%

**Q.** `O=C(/C(=C(\C1=CCCc2ccccc21)c1ccccc1)c1ccccc1)N1CCCC1` was tested. Which Activity [1] did it give?
**A.** 0%

**Q.** For `CN1CCN([C@]23C(=O)C(c4ccccc4)=C(c4ccccc4)[C@H]2C2CCC3C2)CC1` (relative stereo), which Activity [2] is on record?
**A.** Active

**Q.** What about the Activity [4] of the same compound?
**A.** 75%
